For 17 molecules, Anticoagulant activity, IC50 and inhibition results are on record in ChEMBL document CHEMBL1138780, “Synthesis and conformational analysis of a non-amidine factor Xa inhibitor that incorporates 5-methyl-4,5,6,7-tetrahydrothiazolo[5,4-c]pyridine as S4 binding element” (J Med Chem, 2004).

For experiment [1], the species on record is Rattus norvegicus. Briefly: Anticoagulant activity in vitro was evaluated by prolongation rate of prothrombin time. Type of experiment: functional.
The nature of experiment [2]: Anticoagulant activity in vitro was evaluated with plasma clotting time doubling concentration for prothrombin time. Type of experiment: functional, Homo sapiens.
The target of experiment [3] is Prothrombin (Homo sapiens, UniProt P00734). The experiment can be described thus: Concentration required to inhibit thrombin activity by 50%.
For experiment [4], the target named is Coagulation factor X (Rattus norvegicus) (UniProt Q63207). Briefly: Ex-vivo inhibitory activity against factor Xa of rat blood after 1 hr of peroral administration of 30 mg/kg. Type of experiment: organism-based. To be noted: at 30 mg/kg. On the set-up: dose 30 mg/kg. A digest of the protocol:
(§1)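 Fasted male Wistar rats received compound orally by stomach tube in 0.5% methylcellulose; controls got vehicle. Under halothane anesthesia, citrated blood was drawn at the stated time and platelet-poor plasma prepared. Plasma anti-fXa activity was measured chromogenically in Tris/NaCl/BSA buffer, pH 7.4, as 1 − sample OD/min ÷ control OD/min.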

Experiment [5] shares this target. Briefly: Ex-vivo inhibitory activity against factor Xa of rat blood after 3h of peroral administration of 30 mg/kg. Type of experiment: organism-based. On the set-up: dose 30 mg/kg. The note with it: at 30 mg/kg. An outline of the steps:
as §1

For experiment [6] the target is unchanged. Briefly: Ex-vivo inhibitory activity against factor Xa of rat blood after 6 hr of peroral administration of 30 mg/kg. Type of experiment: organism-based. Also on record: dose 30 mg/kg. The note with it: at 30 mg/kg. An outline of the steps: as §1
For experiment [7], the target named is Coagulation factor X (Homo sapiens, UniProt P00742). The experiment can be described thus: Inhibitory concentration against Coagulation factor X.
Chain of Coagulation factor X (P00742 41-179 limits assumed): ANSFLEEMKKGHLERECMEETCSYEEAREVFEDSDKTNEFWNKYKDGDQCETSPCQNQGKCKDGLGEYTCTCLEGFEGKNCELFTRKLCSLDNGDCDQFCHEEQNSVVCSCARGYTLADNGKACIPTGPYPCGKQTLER
Chain of Coagulation factor X (P00742 235-488 limits assumed): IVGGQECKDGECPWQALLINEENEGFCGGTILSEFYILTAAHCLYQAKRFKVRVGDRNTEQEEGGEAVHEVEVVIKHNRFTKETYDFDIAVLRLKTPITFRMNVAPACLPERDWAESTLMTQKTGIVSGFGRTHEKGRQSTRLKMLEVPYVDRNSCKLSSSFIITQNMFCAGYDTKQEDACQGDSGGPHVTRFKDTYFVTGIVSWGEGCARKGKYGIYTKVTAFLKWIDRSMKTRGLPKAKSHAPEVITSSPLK

Chain of Coagulation factor X (Rattus norvegicus) (Q63207 41-180 limits assumed): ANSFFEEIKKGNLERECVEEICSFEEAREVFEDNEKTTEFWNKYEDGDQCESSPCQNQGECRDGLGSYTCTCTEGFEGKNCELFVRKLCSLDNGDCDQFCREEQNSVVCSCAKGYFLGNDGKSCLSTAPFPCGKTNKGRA
Chain of Coagulation factor X (Rattus norvegicus) (Q63207 232-482 limits assumed): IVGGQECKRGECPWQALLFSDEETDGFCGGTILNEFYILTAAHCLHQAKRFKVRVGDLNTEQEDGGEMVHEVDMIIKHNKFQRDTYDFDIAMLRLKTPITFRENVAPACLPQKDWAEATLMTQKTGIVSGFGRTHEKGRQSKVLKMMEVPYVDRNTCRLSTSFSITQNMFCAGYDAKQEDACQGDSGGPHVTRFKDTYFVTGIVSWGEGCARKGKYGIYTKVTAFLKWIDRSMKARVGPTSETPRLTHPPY

In general, IC50 refers to the concentration that gives 50% inhibition. In general, inhibition refers to the relative decrease from the control value, in per cent. Low values mean a weak effect, high ones a strong effect. Take `CN1CCc2nc(C(=O)N3CCN(S(=O)(=O)c4ccc5cc(Cl)ccc5c4)CC3C(N)=O)sc2C1` (configuration not stated): the Anticoagulant activity was found to be 14 µM in experiment [1] and 4.4 µM in experiment [2]. The half-inhibitory concentration (IC50) in experiment [3] amounted to 1000 nM. Further, the figures for the inhibition in experiment [4], in experiment [5] and in experiment [6] were 67.4%, 55.8% and 24.7%, respectively.

With `CN1CCc2cc(C(=O)N3CCN(S(=O)(=O)c4ccc5cc(Cl)ccc5c4)CC3)oc2C1`, the IC50 in experiment [7] is 550 nM.

On to `CC(C)N1CCc2nc(C(=O)N3CCN(S(=O)(=O)c4ccc5cc(Cl)ccc5c4)CC3C(N)=O)sc2C1` (configuration not stated), for which the results for the Anticoagulant activity in experiment [1] and in experiment [2] were 17.5 µM and 6.6 µM, respectively. Also, in experiment [7], the IC50 is 80 nM.

As to `O=C(c1nc2c(s1)CNCC2)N1CCN(S(=O)(=O)c2ccc3cc(Cl)ccc3c2)CC1`, the Anticoagulant activity in experiment [1] was 16.1 µM; in experiment [2], 11.2 µM. Also, the 50% inhibitory concentration (IC50) in experiment [3] came to 2900 nM.

Regarding `CCN1CCc2nc(C(=O)N3CCN(S(=O)(=O)c4ccc5cc(Cl)ccc5c4)CC3C(N)=O)sc2C1` (configuration not stated), the Anticoagulant activity in experiment [1] came to 14.6 µM; in experiment [2], 7.2 µM. The molecule further yielded an IC50 in experiment [7] of 110 nM.

In turn, `CN1CCc2nc(C(=O)N3CCN(S(=O)(=O)c4ccc5cc(Cl)ccc5c4)CC3)ccc2C1` yielded a concentration for half-maximal inhibition (IC50) in experiment [7] of 2200 nM.

Turning to `O=C(c1cc2c(s1)CCNC2)N1CCN(S(=O)(=O)c2ccc3cc(Cl)ccc3c2)CC1`, the IC50 in experiment [7] turned out to be 270 nM.

In experiment [7], `CN1CCc2sc(C(=O)N3CCN(S(=O)(=O)c4ccc5cc(Cl)ccc5c4)CC3)cc2C1` yielded an IC50 of 190 nM.

As to `O=C(c1ccc2c(n1)CCNC2)N1CCN(S(=O)(=O)c2ccc3cc(Cl)ccc3c2)CC1`, in experiment [7], half-maximal inhibition (IC50) required 920 nM.

With `O=C(c1cc2c([nH]1)CCNC2)N1CCN(S(=O)(=O)c2ccc3cc(Cl)ccc3c2)CC1`, half-maximal inhibition in experiment [7] (IC50) was put at 6200 nM.

For `CN1CCc2nc(C(=O)N3CCN(S(=O)(=O)c4ccc5cc(Cl)ccc5c4)CC3)sc2C1`, the Anticoagulant activity in experiment [1] worked out at 10 µM; in experiment [2], 6 µM. In experiment [3], this molecule displayed an IC50 of 560 nM.

As to `CN1CCc2cc(C(=O)N3CCN(S(=O)(=O)c4ccc5cc(Cl)ccc5c4)CC3)sc2C1`, in experiment [7], 105 nM corresponded to half-maximal inhibition (IC50).

Consider `NC(=O)C1CN(S(=O)(=O)c2ccc3cc(Cl)ccc3c2)CCN1C(=O)c1nc2c(s1)CNCC2` (configuration not stated), for which the values for the Anticoagulant activity in experiment [1] and in experiment [2] were 28.8 µM and 9.7 µM, respectively. This molecule gave an IC50 in experiment [7] of 83 nM.

Molecule `O=C(c1ccc2c(c1)CCNC2)N1CCN(S(=O)(=O)c2ccc3cc(Cl)ccc3c2)CC1` showed an IC50 in experiment [7] of 640 nM.

As for `CN1CCc2[nH]c(C(=O)N3CCN(S(=O)(=O)c4ccc5cc(Cl)ccc5c4)CC3)cc2C1`, the 50% inhibitory concentration (IC50) in experiment [7] was found to be 320 nM.

With `O=C(c1cc2c(s1)CNCC2)N1CCN(S(=O)(=O)c2ccc3cc(Cl)ccc3c2)CC1`, the IC50 in experiment [7] stood at 160 nM.

Molecule `CN1CCc2sc(C(=O)N3CCN(S(=O)(=O)c4ccc5cc(Cl)ccc5c4)CC3)nc2C1` had an IC50 in experiment [7] of 210 nM.
